What all share (assay type): functional
Assay [1] relates to Mycolicibacterium smegmatis. Briefly: Antibacterial activity against Mycobacterium smegmatis ATCC 14468 assessed as zone of inhibition diameter at 1 mg/mL after 48 hrs by Kirby-Bauer disk diffusion assay. To be noted: ATCC 14468, 48 h, read-out: IZ. The method in brief: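 Kirby–Bauer disk diffusion on Middlebrook 7H10 agar with 0.5% glycerol and OADC. Inoculum grown in 7H9 with 0.2% glycerol and ADC about 24 h at 37 °C, 180 rpm. 10 µL of 1 mg/mL compound in DMSO applied to 6 mm disks. INH (1 mg/mL in DMSO) positive control, DMSO negative control. Plates incubated 48 h at 37 °C. Inhibition zone diameter measured.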

Assay [2] relates to Bacillus subtilis. Briefly: Antibacterial activity against Bacillus subtilis ATCC 6633 assessed as zone of inhibition diameter at 1 mg/mL after 24 hrs by Kirby-Bauer disk diffusion assay. To be noted: ATCC 6633, 24 h, read-out: IZ. The method in brief: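 Kirby–Bauer disk diffusion on nutrient agar, inoculum grown in Mueller–Hinton broth about 24 h at 37 °C, 180 rpm. 10 µL of 1 mg/mL compound in DMSO applied to 6 mm paper disks. Vancomycin (1 mg/mL in water) positive control, DMSO negative control. Plates incubated 24 h at 37 °C. Inhibition zone diameter measured.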
In general terms: Agar diffusion results depend on both activity and mobility in agar.

The test system of assay [3] is Enterococcus faecalis. Briefly: Antibacterial activity against Enterococcus faecalis ATCC 29212 assessed as zone of inhibition diameter at 1 mg/mL after 24 hrs by Kirby-Bauer disk diffusion assay. The method in brief: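 Inoculum grown in Mueller–Hinton broth ~24 h at 37 °C, 180 rpm, then plated on nutrient agar. Kirby–Bauer disk method: 10 µL of 1 mg/mL solution in DMSO applied to 6 mm sterile paper disk; vancomycin (1 mg/mL in water) positive control, DMSO negative control. Plates incubated 24 h at 37 °C; inhibition zone diameter measured.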

The test system of assay [4] is Mycolicibacterium smegmatis. Briefly: Antibacterial activity against Mycobacterium smegmatis ATCC 14468 after 48 hrs visualized by MTT […]. To be noted: ATCC 14468, 48 h.
Assay [5] has as its system Bacillus subtilis. Put plainly: Antibacterial activity against Bacillus subtilis ATCC 6633 after 24 hrs visualized by MTT analyzed by broth microdilution assay. To be noted: ATCC 6633, 24 h. (In broth dilution the organism is exposed to a series of concentrations in liquid medium.)
In assay [6] the test system is Enterococcus faecalis. Briefly: Antibacterial activity against Enterococcus faecalis ATCC 29212 after 24 hrs visualized by MTT analyzed by broth microdilution assay. To be noted: ATCC 29212, 24 h.

In brackets after ≈: the same amount, converted by molar mass. Activity calls are given as the source filed them. The calls are words filed in the database; no cut-off is given here.

As usually defined, the MIC is the least concentration at which growth counts as inhibited. A high value points to a need for much substance. For `CC(=O)c1ccc(N2CC(Cn3cc(CCO)nn3)OC2=O)cc1` (stereo not drawn), the zone of inhibition at 1000 µg/mL in assay [1] is 15 mm; in the assay with Bacillus subtilis [2], 17 mm. Moreover, the result in the assay with Enterococcus faecalis [3] was inactive. In addition, the MIC in assay [4] was 16 µg/mL (≈ 48.4 µM); against Bacillus subtilis [5] it was above 32 µg/mL; in the assay with Enterococcus faecalis [6], above 32 µg/mL.
Take `CC(=O)c1ccc(N2CC(Cn3ccnn3)OC2=O)cc1` (stereo not drawn): the zone of inhibition at 1000 µg/mL in assay [1] is 25 mm; in the assay on Bacillus subtilis [2], 26 mm. In the assay on Enterococcus faecalis [3], the outcome was inactive. The MIC worked out at 1 µg/mL (≈ 3.49 µM) in assay [4], 4 µg/mL (≈ 14 µM) in the assay on Bacillus subtilis [5] and 16 µg/mL (≈ 55.9 µM) against Enterococcus faecalis [6].
As to `CN[C@H](CC(C)C)C(=O)N[C@H]1C(=O)N[C@@H](CC(N)=O)C(=O)N[C@H]2C(=O)N[C@H]3C(=O)N[C@H](C(=O)N[C@H](C(=O)O)c4cc(O)cc(O)c4-c4cc3ccc4O)[C@H](O)c3ccc(c(Cl)c3)Oc3cc2cc(c3O[C@@H]2O[C@H](CO)[C@@H](O)[C@H](O)[C@H]2O[C@H]2C[C@](C)(N)[C@H](O)[C@H](C)O2)Oc2ccc(cc2Cl)[C@H]1O` [VANCOMYCIN], the zone of inhibition at 1000 µg/mL is 15 mm in the assay on Bacillus subtilis [2] and 14 mm with Enterococcus faecalis [3] (ATCC 29212, 24 h, read-out: IZ). Also, the figures for the MIC in the assay on Bacillus subtilis [5] and in the assay with Enterococcus faecalis [6] were 0.5 µg/mL (≈ 0.345 µM) and 1 µg/mL (≈ 0.69 µM), respectively.
Turning to `NNC(=O)c1ccncc1` [ISONIAZID], the zone of inhibition at 1000 µg/mL in assay [1] came out at 17 mm. Further, the MIC in assay [4] came out at 4 µg/mL (≈ 29.2 µM).

(Values after ChEMBL document CHEMBL1156724, “Synthesis of triazole-oxazolidinones via a one-pot reaction and evaluation of their antimicrobial activity” (2008).)
